Converted amounts (≈) assume the structure as drawn. The source made the active and inactive calls. The rule behind the calls is not given here.
Legend:
[1] = system: Staphylococcus aureus; assay: Antimicrobial activity against Staphylococcus aureus NCTC 4163 at 400 ug after 18 hrs by disc-diffusion method; assay type: functional; settings: NCTC 4163, 18 h, read-out: IZ
Method in brief: (§1)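 Disc diffusion on Mueller-Hinton II agar per CLSI; 9 mm paper discs loaded with 400 µg compound from DMSO solution, dried, placed on agar; growth inhibition zone diameter read after 18 h at 35°C.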

[2] = system: Micrococcus luteus; assay: Antimicrobial activity against Micrococcus luteus ATCC 9341 at 400 ug after 18 hrs by disc-diffusion method; assay type: functional; settings: ATCC 9341, 18 h, read-out: IZ; method in brief: as §1
[3] = system: Yellow fever virus; assay: Antiviral activity against Yellow fever virus 17D infected in BHK cells assessed as protection against virus-induced cytopathogenicity after 3 to 4 days by MTT assay; assay type: functional, cell-based
[4] = Cytotoxicity against human MT4 cells; assay type: cell-based
[5] = system: Poliovirus 1; assay: Antiviral activity against Poliovirus type 1 ATCC VR-1562 infected in African green monkey Vero 76 cells assessed as reduction of virus-plaque formation after 2 days by crystal violet staining; assay type: functional, organism-based; settings: Enterovirus C, ATCC VR-1562, Vero, 48 h
[6] = system: Staphylococcus aureus; assay: Antimicrobial activity against Staphylococcus aureus ATCC 29213 at 400 ug after 18 hrs by disc-diffusion method; assay type: functional; settings: ATCC 29213, 18 h, read-out: IZ; method in brief: as §1
[7] = system: Vaccinia virus; assay: Antiviral activity against Human Vaccinia virus ATCC VR-1549 infected in African green monkey Vero 76 cells assessed as reduction of virus-plaque formation after 3 days by crystal violet staining; assay type: functional, organism-based; settings: Orthopoxvirus vaccinia, ATCC VR-1549, Vero, 72 h
[8] = system: Staphylococcus aureus; assay: Antimicrobial activity against Staphylococcus aureus ATCC 25923 after 18 hrs by twofold serial microdilution method; assay type: functional; settings: ATCC 25923, 18 h
[9] = system: Enterococcus faecalis; assay: Antimicrobial activity against Enterococcus faecalis ATCC 29212 at 400 ug after 18 hrs by disc-diffusion method; assay type: functional; settings: ATCC 29212, 18 h, read-out: IZ; method in brief: as §1
[10] = system: Proteus vulgaris; assay: Antimicrobial activity against Proteus vulgaris NCTC 4635 at 400 ug after 18 hrs by disc-diffusion method; assay type: functional; method in brief: as §1
[11] = system: Staphylococcus epidermidis; assay: Antimicrobial activity against Staphylococcus epidermidis ATCC 12228 at 400 ug after 18 hrs by disc-diffusion method; assay type: functional; settings: ATCC 12228, 18 h, read-out: IZ; method in brief: as §1
[12] = system: Staphylococcus epidermidis; assay: Antimicrobial activity against Staphylococcus epidermidis ATCC 35984 at 400 ug after 18 hrs by disc-diffusion method; assay type: functional; settings: ATCC 35984, 18 h, read-out: IZ; method in brief: as §1
[13] = system: Mycobacterium tuberculosis; assay: Antimycobacterial activity against Mycobacterium tuberculosis H37Rv ATCC 25618; assay type: functional
Method in brief: (§2)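 Classical test-tube successive-dilution method in Youmans' modification of Proskauer and Beck liquid medium with 10% bovine serum. Inoculum came from 14-day cultures. DMSO stock was 10 mg/mL, diluted geometrically in medium. Tubes were incubated at 37 °C. Concentrations tested were 3.1, 6.2, 12.5, 25, 50 and 100 µg/ml. MIC is the minimum concentration inhibiting growth relative to compound-free tubes.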

[14] = system: Staphylococcus aureus; assay: Antimicrobial activity against Staphylococcus aureus ATCC 25923 at 400 ug after 18 hrs by disc-diffusion method; assay type: functional; settings: ATCC 25923, 18 h, read-out: IZ; method in brief: as §1
[15] = system: Bacillus cereus; assay: Antimicrobial activity against Bacillus cereus ATCC 11778 at 400 ug after 18 hrs by disc-diffusion method; assay type: functional; settings: ATCC 11778, 18 h, read-out: IZ; method in brief: as §1
[16] = system: Staphylococcus epidermidis; assay: Antimicrobial activity against Staphylococcus epidermidis ATCC 12228 after 18 hrs by twofold serial microdilution method; assay type: functional; settings: ATCC 12228, 18 h
[17] = system: Staphylococcus epidermidis; assay: Antimicrobial activity against Staphylococcus epidermidis ATCC 35984 after 18 hrs by twofold serial microdilution method; assay type: functional; settings: ATCC 35984, 18 h
[18] = system: Human alphaherpesvirus 1; assay: Antiviral activity against Human herpesvirus 1 KOS ATCC VR-1493 infected in African green monkey Vero 76 cells assessed as reduction of virus-plaque formation after 3 days by crystal violet staining; assay type: functional, organism-based; settings: Human alphaherpesvirus 1, KOS ATCC VR1493, Vero, 72 h
Method in brief: (§3)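 Plaque reduction: Vero-76 at 2x10^5 cells/well grown to confluent monolayers, infected 2 h at 50–100 PFU/well; after removing unadsorbed virus, overlay of D-MEM, 1% inactivated FBS, 0.75% methylcellulose with or without serial compound dilutions; 3 days at 37°C, fixed and stained with crystal violet in 50% ethanol, plaques counted; EC50 by linear regression.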

[19] = system: Bacillus subtilis; assay: Antimicrobial activity against Bacillus subtilis ATCC 6633 at 400 ug after 18 hrs by disc-diffusion method; assay type: functional; settings: ATCC 6633, 18 h, read-out: IZ; method in brief: as §1
[20] = system: Coxsackievirus B5; assay: Antiviral activity against Human coxsackievirus B5 ATCC VR-29 infected in African green monkey Vero 76 cells assessed as reduction of virus-plaque formation after 3 days by crystal violet staining; assay type: functional, organism-based; settings: Enterovirus B, ATCC VR-29, Vero, 72 h; method in brief: as §3
[21] = system: Vesicular stomatitis virus; assay: Antiviral activity against Vesicular stomatitis virus ATCC VR 1540 infected in African green monkey Vero 76 cells assessed as reduction of virus-plaque formation after 2 days by crystal violet staining; assay type: functional, organism-based; settings: ATCC VR 1540, Vero, 48 h
[22] = system: Mammalian orthoreovirus 1; assay: Antiviral activity against Reovirus type-1 ATCC VR-214 infected in BHK cells assessed as protection against virus-induced cytopathogenicity after 3 to 4 days by MTT assay; assay type: functional, cell-based; settings: Mammalian orthoreovirus 1, ATCC VR-214, BHK
Method in brief: (§4)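 Cells seeded in 96-well plates (BHK 5x10^4, MDBK 3x10^4 cells/well), grown overnight to confluence, infected at m.o.i. 0.01 (BHK for Reo-1, MDBK for BVDV); serial compound dilutions in maintenance medium with 0.5% inactivated FBS added after 1 h; viability by MTT after 3–4 days at 37°C; EC50 for 50% protection by linear regression.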

[23] = system: Staphylococcus aureus; assay: Antimicrobial activity against Staphylococcus aureus ATCC 29213 after 18 hrs by twofold serial microdilution method; assay type: functional; settings: ATCC 29213, 18 h
[24] = system: Enterococcus hirae; assay: Antimicrobial activity against Enterococcus hirae ATCC 10541 at 400 ug after 18 hrs by disc-diffusion method; assay type: functional; settings: ATCC 10541, 18 h, read-out: IZ; method in brief: as §1
[25] = Cytotoxicity against African green monkey Vero 76 cells assessed as cell viability after 48 to 96 hrs by crystal violet staining; assay type: cell-based; settings: chlorocebus sabaeus
[26] = system: Staphylococcus aureus; assay: Antimicrobial activity against Staphylococcus aureus NCTC 4163 after 18 hrs by twofold serial microdilution method; assay type: functional; settings: NCTC 4163, 18 h
[27] = Antiviral activity against Bovine viral diarrhea virus 1-NADL ATCC VR-534 infected in MDBK cells assessed as protection against virus-induced cytopathogenicity after 3 to 4 days by MTT assay; assay type: functional, cell-based; settings: Bovine viral diarrhea virus isolates and strains, ATCC VR-534, MDBK; method in brief: as §4
[28] = system: Human immunodeficiency virus 1; assay: Antiviral activity against HIV1 3B infected in human MT4 cells assessed as protection against virus-induced cytopathogenicity by MTT assay; assay type: functional, organism-based; settings: Human immunodeficiency virus 1, 3B
[29] = system: Micrococcus luteus; assay: Antimicrobial activity against Micrococcus luteus ATCC 10240 at 400 ug after 18 hrs by disc-diffusion method; assay type: functional; settings: ATCC 10240, 18 h, read-out: IZ; method in brief: as §1
[30] = system: Staphylococcus aureus; assay: Antimicrobial activity against Staphylococcus aureus ATCC 6538 after 18 hrs by twofold serial microdilution method; assay type: functional; settings: ATCC 6538, 18 h
[31] = Cytotoxicity against BHK cells assessed as cell viability after 48 to 96 hrs by MTT assay; assay type: cell-based, Mesocricetus auratus; settings: hamster
[32] = Cytotoxicity against bovine MDBK cells assessed as cell viability after 48 to 96 hrs by MTT assay; assay type: cell-based, Bos taurus; settings: cattle
[33] = system: Mycobacterium tuberculosis; assay: Antimycobacterial activity against drug-sensitive Mycobacterium tuberculosis Spec. 192; assay type: functional; method in brief: as §2
[34] = system: Staphylococcus aureus; assay: Antimicrobial activity against Staphylococcus aureus ATCC 6538 at 400 ug after 18 hrs by disc-diffusion method; assay type: functional; settings: ATCC 6538, 18 h, read-out: IZ; method in brief: as §1

COc1cccc(NC(=S)Nc2cccc(C(F)(F)F)c2)c1
zone of inhibition at 400 µg/disc [1]: 20 mm | zone of inhibition at 400 µg/disc [2]: 24 mm | EC50 [3]: > 12 µM | CC50 [4]: 26 µM | EC50 [5]: > 20 µM | zone of inhibition at 400 µg/disc [6]: 22 mm | EC50 [7]: > 20 µM | MIC [8]: 32 µg/mL (≈ 98.1 µM) | zone of inhibition at 400 µg/disc [9]: 13 mm | inhibition zone (IZ) [10]: inactive | zone of inhibition at 400 µg/disc [11]: 22 mm | zone of inhibition at 400 µg/disc [12]: 21 mm | MIC [13]: > 100 µg/mL | zone of inhibition at 400 µg/disc [14]: 20 mm | zone of inhibition at 400 µg/disc [15]: 19 mm | MIC [16]: 32 µg/mL (≈ 98.1 µM) | MIC [17]: 32 µg/mL (≈ 98.1 µM) | EC50 [18]: > 20 µM | zone of inhibition at 400 µg/disc [19]: 20 mm | EC50 [20]: > 20 µM | EC50 [21]: > 20 µM | EC50 [22]: > 12 µM | MIC [23]: 32 µg/mL (≈ 98.1 µM) | zone of inhibition at 400 µg/disc [24]: 12 mm | CC50 [25]: 20 µM | MIC [26]: 32 µg/mL (≈ 98.1 µM) | EC50 [27]: > 52 µM | EC50 [28]: > 26 µM | zone of inhibition at 400 µg/disc [29]: 19 mm | MIC [30]: 32 µg/mL (≈ 98.1 µM) | CC50 [31]: 12 µM | CC50 [32]: 52 µM | MIC [33]: > 100 µg/mL | zone of inhibition at 400 µg/disc [34]: 23 mm

COc1c(C)c2c(c(O)c1C/C=C(\C)CCC(=O)O)C(=O)OC2 [MYCOPHENOLIC ACID]
CC50 [25]: > 100 µM

O=C1Nc2ccc(Cl)cc2[C@@](C#CC2CC2)(C(F)(F)F)O1 [EFAVIRENZ]
CC50 [4]: 40 µM

C[C@@]1(O)[C@H](O)[C@@H](CO)O[C@H]1n1ccc(N)nc1=O
EC50 [5]: 7.3 µM | EC50 [20]: 18 µM | EC50 [22]: 16 µM | CC50 [25]: > 100 µM | CC50 [31]: > 10 µM

C[C@@]1(O)[C@H](O)[C@@H](CO)O[C@H]1n1cnc2c(=O)[nH]c(N)nc21 [2'-B-METHYL-GUANOSINE]
EC50 [3]: 1.9 µM | EC50 [27]: 1.1 µM | CC50 [31]: > 100 µM | CC50 [32]: > 10 µM

Fc1ccc(NC(=S)Nc2cccc(C(F)(F)F)c2)cc1
zone of inhibition at 400 µg/disc [1]: 27 mm | zone of inhibition at 400 µg/disc [2]: 28 mm | EC50 [3]: > 26 µM | CC50 [4]: 31 µM | EC50 [5]: > 40 µM | zone of inhibition at 400 µg/disc [6]: 25 mm | EC50 [7]: > 40 µM | MIC [8]: 8 µg/mL (≈ 25.5 µM) | zone of inhibition at 400 µg/disc [9]: 20 mm | zone of inhibition at 400 µg/disc ([10]; NCTC 4635, 18 h, read-out: IZ): 14 mm | zone of inhibition at 400 µg/disc [11]: 26 mm | zone of inhibition at 400 µg/disc [12]: 25 mm | MIC [13]: 25 µg/mL (≈ 79.5 µM) | zone of inhibition at 400 µg/disc [14]: 23 mm | zone of inhibition at 400 µg/disc [15]: 23 mm | MIC [16]: 16 µg/mL (≈ 50.9 µM) | MIC [17]: 16 µg/mL (≈ 50.9 µM) | EC50 [18]: > 40 µM | zone of inhibition at 400 µg/disc [19]: 25 mm | EC50 [20]: > 40 µM | EC50 [21]: > 40 µM | EC50 [22]: > 26 µM | MIC [23]: 16 µg/mL (≈ 50.9 µM) | zone of inhibition at 400 µg/disc [24]: 30 mm | CC50 [25]: 40 µM | MIC [26]: 8 µg/mL (≈ 25.5 µM) | EC50 [27]: > 41 µM | EC50 [28]: > 31 µM | zone of inhibition at 400 µg/disc [29]: 28 mm | MIC [30]: 16 µg/mL (≈ 50.9 µM) | CC50 [31]: 26 µM | CC50 [32]: 41 µM | MIC [33]: 25 µg/mL (≈ 79.5 µM) | zone of inhibition at 400 µg/disc [34]: 25 mm
